PubChem BioAssay AID624411 (The Scripps Research Institute Molecular Screening Center, 2012)
The source made the active and inactive calls.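 The calls were made as follows: active = compounds blocking BCL-xL binding with IC50 of 10 µM or lower; inactive = the rest.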

Target: Bcl-2-like protein 1 (Homo sapiens) (UniProt Q07817)
Experiment: Bcl-xL binding to Bim BH3 peptide, probe test – biochemical, fluorescence polarization, probe report, counter-screen for MCL1-BIM inhibitor project, late-stage follow-up (AID 624411)
Conditions: GST-BCL-xL / FITC-Bim BH3 fluorescence polarization
Procedure, shortened: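 Probe or stimulus – FITC-labelled Bim BH3 peptide probe at 4 nM · System – purified GST-Bcl-xL fusion protein, human Bcl-xL · Amount – 12.5 nM GST-Bcl-xL · Controls – DMSO and unlabeled Bim-BH3 peptide · Technique – fluorescence polarization, mP · Medium – PBS with 0.001% Brij · Timing – compound incubation 20 min at room temperature · Read-out basis – IC50 from curve fit at 50% inhibition level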

Chain of Bcl-2-like protein 1 (Homo sapiens) (Q07817 whole entry, looked up): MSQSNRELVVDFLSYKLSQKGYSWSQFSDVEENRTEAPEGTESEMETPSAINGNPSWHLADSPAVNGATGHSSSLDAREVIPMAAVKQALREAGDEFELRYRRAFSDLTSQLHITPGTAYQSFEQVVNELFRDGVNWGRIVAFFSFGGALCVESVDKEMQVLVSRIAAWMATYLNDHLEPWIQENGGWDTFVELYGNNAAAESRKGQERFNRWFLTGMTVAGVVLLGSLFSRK

With `CCN1CCN(C(c2ccc(C(F)(F)F)cc2)c2ccc3cccnc3c2O)CC1` (stereo unspecified) the IC50 was > 40 µM (inactive).
